Source: ChEMBL document CHEMBL2029211, “From a marine neuropeptide to antimicrobial pseudopeptides containing aza-β(3)-amino acids: structure and activity” (J Med Chem, 2012)
Converted amounts (≈) assume the structure as drawn. The source made the active and inactive calls. The rule behind the calls is not given here. Starred links: 1 amine or outer side, 2 acyl side, 3 side chain; linkers in the order of their positions; H or OH if unused. Non-standard residues stand in square brackets, D forms with d. Residues, ends and D or L forms follow the SMILES beside them. *: point of attachment. azaβ3(1Nal) = O=C(CN(Cc1cccc2ccccc12)N[*:1])[*:2]; X2 = O=C(CN(Cc1ccc2ccccc2c1)N[*:1])[*:2]; X1 = NC(=O)CN(Cc1cccc2ccccc12)N*; X3 = NC(=O)CN(Cc1ccc2ccccc2c1)N*; X4 = NCCCCN(CC(=O)[*:2])N[*:1]

Columns and labels:
Vibrio harveyi = experiment: Antibacterial activity against Vibrio harveyi after 20 hrs by liquid growth inhibition assay; assay type: functional
In short: (§1)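 Vibrios cultured in saline poor broth (1% peptone, 1.5% NaCl, pH 7.2), diluted from mid-log phase to starting D600 = 0.001, then exposed to water-dissolved peptides at final 20–640 μg.mL-1. Incubated 20 h at 18°C; OD read at 595 nm. MIC is the lowest concentration giving 100% inhibition.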

Klebsiella pneumoniae = experiment: Antibacterial activity against Klebsiella pneumoniae after 20 hrs by liquid growth inhibition assay; assay type: functional
In short: (§2)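 Liquid growth inhibition with peptides dissolved in distilled water, final 20–640 μg.mL-1, added to mid-log bacteria at starting D600 = 0.001. Standard strains in poor broth (1% peptone, 0.5% NaCl, pH 7.5); pathogenic strains in poor broth plus 0.3% beef extract. Incubated 20 h at 30°C; growth read as OD at 595 nm; MIC taken as lowest concentration giving 100% inhibition.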

Vibrio aestuarianus = experiment: Antibacterial activity against Vibrio aestuarianus after 20 hrs by liquid growth inhibition assay; assay type: functional; in short: as §1
Salmonella typhimurium = experiment: Antibacterial activity against Salmonella typhimurium after 20 hrs by liquid growth inhibition assay; assay type: functional, Salmonella enterica subsp. enterica serovar Typhimurium; in short: as §2
Vibrio alginolyticus = experiment: Antibacterial activity against Vibrio alginolyticus after 20 hrs by liquid growth inhibition assay; assay type: functional; in short: as §1
Listeria monocytogenes = experiment: Antibacterial activity against Listeria monocytogenes after 20 hrs by liquid growth inhibition assay; assay type: functional
In short: (§3)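 Bacteria grown in brain heart infusion and challenged at mid-log phase (starting D600 = 0.001) with water-dissolved peptides at final 20–640 μg.mL-1. After 20 h at 30°C, OD at 595 nm was read. MIC is the lowest concentration giving complete (100%) growth inhibition.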

Escherichia coli = experiment: Antibacterial activity against Escherichia coli after 20 hrs by liquid growth inhibition assay; assay type: functional; in short: as §2
Enterococcus faecalis = experiment: Antibacterial activity against Enterococcus faecalis after 20 hrs by liquid growth inhibition assay; assay type: functional; in short: as §3
Priestia megaterium = experiment: Antibacterial activity against Bacillus megaterium after 20 hrs by liquid growth inhibition assay; assay type: functional; in short: as §2
Staphylococcus aureus = experiment: Antibacterial activity against Staphylococcus aureus after 20 hrs by liquid growth inhibition assay; assay type: functional; in short: as §2
Pseudomonas aeruginosa = experiment: Antibacterial activity against Pseudomonas aeruginosa after 20 hrs by liquid growth inhibition assay; assay type: functional; in short: as §2
[1] = (§4) Cytotoxicity against CHOK1 cells assessed as cell viability at 640 ug/ml after 36 hrs by MTT assay; assay type: cell-based, Cricetulus griseus, CHO-K1; details: chinese hamster, CHO-K1 cells; read-out: Activity
In short: (§5)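 CHO-K1 cells (1.34×10^4/well) in Ham F12 with L-glutamine and 10% foetal calf serum were preincubated 6 h at 37 °C, 5% CO2. Peptides in PBS were added at final 20–640 μg.mL−1 for 36 h. Viability was read by MTT reduction at 570 nm, with PBS as 100% and 1% Triton X-100 as 0% viability; triplicates.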

Vibrio splendidus = experiment: Antibacterial activity against Vibrio splendidus after 20 hrs by liquid growth inhibition assay; assay type: functional; in short: as §1
[2] = Toxicity in rabbit erythrocytes assessed as hemolysis up to 320 ug/ml; assay type: cell-based, Oryctolagus cuniculus, Erythrocyte; details: read-out: Activity
In short: (§6)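 Freshly isolated rabbit erythrocytes were incubated 1 h at 37°C with peptide in PBS at 20 to 320 μg.mL−1. Supernatant OD was read at 415 nm, with PBS as zero and 1% Triton X-100 as 100% hemolysis; triplicate for each concentration and control.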

[3] = Ratio of toxicity in CHOK1 cells to MIC for Salmonella typhimurium; assay type: functional, CHO-K1
[4] = Ratio of HD50 for rabbit erythrocytes to MIC for Staphylococcus aureus; assay type: functional
[5] = Cytotoxicity against CHOK1 cells assessed as cell viability at 160 ug/ml after 36 hrs by MTT assay; assay type: cell-based, Cricetulus griseus; details: chinese hamster, CHO-K1 cells; read-out: Activity; in short: as §5
CHO-K1 [6] = experiment: Cytotoxicity against CHOK1 cells assessed as cell viability up to 40 ug/ml after 36 hrs by MTT assay; assay type: cell-based, Cricetulus griseus; details: chinese hamster, cho-k1, 36 h; in short: as §5
[7] = Ratio of toxicity in CHOK1 cells to MIC for Listeria monocytogenes; assay type: functional, CHO-K1
[8] = Ratio of toxicity in CHOK1 cells to MIC for Staphylococcus aureus; assay type: functional, CHO-K1
CHO-K1 [9] = experiment: as §4; assay type: cell-based, Cricetulus griseus; details: chinese hamster, cho-k1, 36 h; in short: as §5
[10] = Toxicity in rabbit erythrocytes assessed as hemolysis; assay type: cell-based, Oryctolagus cuniculus, Erythrocyte; details: read-out: HD50 (the source's name); in short: as §6
[11] = Salmonella enterica subsp. enterica serovar Typhimurium

| Compound | MIC (Vibrio harveyi) | MIC (Klebsiella pneumoniae) | MIC (Vibrio aestuarianus) | MIC (Salmonella typhimurium; Salmonella enterica) [µg/mL] | MIC (Vibrio alginolyticus) | MIC (Listeria monocytogenes) | MIC (Escherichia coli) | MIC (Enterococcus faecalis) | MIC (Priestia megaterium) | MIC (Staphylococcus aureus) | MIC (Pseudomonas aeruginosa) | MIC (Vibrio splendidus) [µg/mL] | other results |
| --- | --- | --- | --- | --- | --- | --- | --- | --- | --- | --- | --- | --- | --- |
| CC(C)C[C@H](NC(=O)CN(Cc1ccc2ccccc2c1)NC(=O)[C@H](C)NC(=O)[C@H](CCCCN)NC(=O)CNC(=O)[C@H](CO)NC(=O)[C@H](CC(C)C)NC(=O)[C@H](C)N)C(=O)N[C@@H](CCCNC(=N)N)C(=O)NN(CC(N)=O)Cc1ccc2ccccc2c1 (H-ALSGKA[X2]LR-X3) | 640 µg/mL (≈ 517 µM) | > 640 µg/mL | 80 µg/mL (≈ 64.6 µM) | 160 (≈ 129 µM) | > 640 µg/mL | 160 µg/mL (≈ 129 µM) | 160 µg/mL (≈ 129 µM) | > 640 µg/mL | 80 µg/mL (≈ 64.6 µM) | 40 µg/mL (≈ 32.3 µM) | 320 µg/mL (≈ 258 µM) | 640 (≈ 517 µM) | viability at 36 h, 640 ug/ml [1]: 47% |
| CC(C)C[C@H](NC(=O)CN(Cc1ccc2ccccc2c1)NC(=O)[C@H](C)NC(=O)[C@H](CCCCN)NC(=O)CNC(=O)[C@H](CO)NC(=O)[C@H](CC(C)C)NC(=O)[C@H](C)N)C(=O)N[C@@H](CCCNC(=N)N)C(=O)N[C@@H](Cc1ccccc1)C(N)=O (H-ALSGKA[X2]LRF-NH2) | 40 µg/mL (≈ 34.1 µM) | inactive | 40 µg/mL (≈ 34.1 µM) | 80 (≈ 68.2 µM) | 80 µg/mL (≈ 68.2 µM) | 80 µg/mL (≈ 68.2 µM) | 320 µg/mL (≈ 273 µM) | > 640 µg/mL | 80 µg/mL (≈ 68.2 µM) | 80 µg/mL (≈ 68.2 µM) | 160 µg/mL (≈ 136 µM) | 20 (≈ 17 µM) | hemolysis [2]: 5% |
| CC(C)C[C@H](NC(=O)CN(Cc1cccc2ccccc12)NC(=O)[C@H](C)NC(=O)[C@H](CCCCN)NC(=O)CNC(=O)[C@H](CO)NC(=O)[C@H](CC(C)C)NC(=O)[C@H](C)N)C(=O)N[C@@H](CCCNC(=N)N)C(=O)NN(CC(N)=O)Cc1cccc2ccccc12 (H-ALSGKA[azaβ3(1Nal)]LR-X1) | 640 µg/mL (≈ 517 µM) | inactive | 80 µg/mL (≈ 64.6 µM) | 80 (≈ 64.6 µM) | > 640 µg/mL | 80 µg/mL (≈ 64.6 µM) | 40 µg/mL (≈ 32.3 µM) | > 640 µg/mL | 20 µg/mL (≈ 16.1 µM) | 20 µg/mL (≈ 16.1 µM) | 160 µg/mL (≈ 129 µM) | 320 (≈ 258 µM) | Ratio [3]: 8; Ratio [4]: 10; viability at 36 h, 160 ug/ml [5]: 78%; Activity (CHO-K1 [6]): Non-toxic; Ratio [7]: 8; Ratio [8]: 32; Activity (CHO-K1 [9]): Toxic; HC50 [10]: 200 µg/mL |
| CC(C)C[C@H](NC(=O)[C@H](C)N)C(=O)N[C@@H](CO)C(=O)NCC(=O)NN(CCCCN)CC(=O)N[C@@H](C)C(=O)N[C@@H](Cc1ccccc1)C(=O)N[C@@H](CC(C)C)C(=O)N[C@@H](CCCNC(=N)N)C(=O)N[C@@H](Cc1ccccc1)C(N)=O (H-ALSG[X4]AFLRF-NH2) | inactive | inactive | inactive | – | inactive | inactive | inactive | inactive | inactive | inactive | > 640 µg/mL | 320 (≈ 285 µM) | MIC (Salmonella typhimurium; [11]): inactive |
| CC1(C)S[C@@H]2[C@H](NC(=O)[C@H](N)c3ccccc3)C(=O)N2[C@H]1C(=O)O [AMPICILLIN] | > 320 µg/mL | 5 µg/mL (≈ 14.3 µM) | 5 µg/mL (≈ 14.3 µM) | 5 (≈ 14.3 µM) | > 320 µg/mL | 5 µg/mL (≈ 14.3 µM) | 5 µg/mL (≈ 14.3 µM) | 5 µg/mL (≈ 14.3 µM) | 20 µg/mL (≈ 57.2 µM) | 5 µg/mL (≈ 14.3 µM) | 320 µg/mL (≈ 916 µM) | 10 (≈ 28.6 µM) | – |
| H-ALSGDAFLRF-NH2 | > 640 µg/mL | inactive | 640 µg/mL | – | 320 µg/mL | inactive | 640 µg/mL | inactive | 640 µg/mL | inactive | inactive | 320 | MIC (Salmonella typhimurium; [11]): inactive |
| H-ALSGKAFLRF-NH2 | 320 µg/mL | > 640 µg/mL | 80 µg/mL | 320 | 320 µg/mL | inactive | 80 µg/mL | inactive | 80 µg/mL | 320 µg/mL | 640 µg/mL | 40 | hemolysis [2]: < 1.5%; viability at 36 h, 640 ug/ml [1]: 87% |
